Source: ChEMBL document CHEMBL4732044, “Discovery of a promising agent IQZ23 for the treatment of obesity and related metabolic disorders” (Eur J Med Chem, 2020)
≈ marks a conversion by molar mass, not a printed value. Calls of active or inactive are those of the source. The rule behind the calls is not given here.

Key:
3T3-L1 [1] = experiment: Lipid lowering activity in mouse 3T3-L1 cells assessed as reduction in adipogenic cocktail-induced triglyceride levels incubated for 6 days by GPO-POD assay; type: functional, cell-based; details: for Activity: dose 1-5 µM, time 6.0 day; for EC50: 3T3-L1, 144 h
Summary of the method: (§1)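 Confluent 3T3-L1 cells were treated from day 0 in cocktail (IBMX, dexamethasone, insulin) for 3 days, then re-dosed in insulin medium for 3 more days. For dose–response, concentrations were 0–10 µM (0.01, 0.1, 0.3, 1, 3, 10). On day 6, cells were lysed in 0.2% Triton X-100 and TG was measured by GPO-POD and normalized to BCA protein as % of control. EC50 was fitted from the dose–response. N = 4.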

3T3-L1 [2] = experiment: Lipid lowering activity in mouse 3T3-L1 cells assessed as reduction in adipogenic cocktail-induced triglyceride levels at 1 to 5 uM incubated for 6 days by GPO-POD assay relative to control; type: functional; details: dose 1-5 µM, time 6.0 day; summary of the method: as §1
3T3-L1 [3] = experiment: Lipid lowering activity in mouse 3T3-L1 cells assessed as adipogenic cocktail-induced triglyceride levels at 1 uM incubated for 6 days by GPO-POD assay relative to control; type: functional; details: time 6 day; summary of the method: as §1
3T3-L1 [4] = experiment: Inhibition of mouse 3T3-L1 cells adipocyte differentiation assessed as reduction in adipogenic cocktail-induced C/EBPalpha mRNA expression after 24 hrs by RT-qPCR analysis; type: functional, cell-based; details: dose 0.01-1 µM
Summary of the method: (§2)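 Confluent 3T3-L1 preadipocytes received differentiation cocktail (0.5 mM IBMX, 100 ng/mL dexamethasone, 2 µg/mL insulin) with compound (0.01–1 µM; metformin 1 mM) for 24 h. mRNA was measured by SYBR Green RT-qPCR (30 cycles), normalized to β-actin, with the differentiated control set to 1. N = 4 independent experiments.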

3T3-L1 [5] = experiment: Inhibition of mouse 3T3-L1 cells adipocyte differentiation assessed as reduction in adipogenic cocktail-induced PPARgamma mRNA expression after 24 hrs by RT-qPCR analysis; type: functional, cell-based; details: dose 0.01-1 µM; summary of the method: as §2
[6] = Stability in Sprague-Dawley rat liver microsomes assessed as remaining compound […] up to 60 mins in presence of NADPH by LC-MS/MS analysis; type: ADME, Microsome; details: read-out: Stabilty
[7] = Intrinsic clearance in Sprague-Dawley rat liver microsomes assessed as rate constant […] up to 60 mins in presence of NADPH by LC-MS/MS analysis; type: ADME, Microsome; details: read-out: CLH
3T3-L1 [8] = experiment: Activation of AMPK pathway in adipogenic cocktail-induced mouse 3T3-L1 cells assessed as increase in phosphorylation AMPKalpha at Thr172 residue at 0.01 to 1 uM after 24 hrs by Western blot analysis; type: cell-based; details: filed as activator, dose 0.01-1 µM
Summary of the method: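 Confluent 3T3-L1 pre-adipocytes exposed to adipogenic cocktail for 24 h with or without compound (0, 0.01, 0.1, 1 µM); DMSO vehicle. Lysates analysed by SDS-PAGE/Western blot for pAMPKα (Thr-172), normalized to actin, Ctrl set as 1. N = 4 independent experiments.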

3T3-L1 [9] = experiment: Lipid lowering activity in mouse 3T3-L1 cells assessed as reduction in adipogenic cocktail-induced triglyceride levels at 1 uM incubated for 6 days by Oil-red O staining based assay; type: functional, cell-based; details: time 6.0 day
Summary of the method: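 Differentiating 3T3-L1 cells were treated at 1 µM for 6 days, then washed with PBS and fixed in 4% formaldehyde for 1 h. Cells were stained with 0.3% Oil Red O for 30 min at room temperature in the dark and imaged at ×200.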

[10] = Half life in Sprague-Dawley rat liver microsomes assessed as rate constant […] up to 60 mins in presence of NADPH by LC-MS/MS analysis; type: ADME, Microsome
3T3-L1 [11] = experiment: Cytotoxicity against mouse 3T3-L1 cells assessed as change in LDH releasing level at 5 uM after 6 days by LDH releasing assay; type: cell-based; details: 3t3-l1, 144 h, time 6 day
Summary of the method: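 Differentiating 3T3-L1 cells were treated at 5 µM for 6 days. Plates were centrifuged and LDH activity in the supernatant was read at 490 nm. Release was expressed as fold = (treated − blank)/(control − blank), with untreated cells as blank and vehicle-differentiated control set to 1.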

3T3-L1 [12] = experiment: Lipid lowering activity in mouse 3T3-L1 cells assessed as reduction in adipogenic cocktail-induced triglyceride levels at 1 uM incubated for 6 days by GPO-POD assay relative to control; type: functional; parameters: scale not given: the % may be the effect or the level left; details: time 6 day; summary of the method: as §1
3T3-L1 [13] = experiment: Inhibition of mouse 3T3-L1 cells adipocyte differentiation assessed as reduction in adipogenic cocktail-induced C/EBPdelta mRNA expression after 24 hrs by RT-qPCR analysis; type: functional, cell-based; details: dose 0.01-1 µM; summary of the method: as §2
[14] = Aqueous solubility in PBS buffer at pH 7.4 after 24 hrs; type: physicochemical
3T3-L1 [15] = experiment: Inhibition of mouse 3T3-L1 cells adipocyte differentiation assessed as reduction in adipogenic cocktail-induced C/EBPbeta mRNA expression after 24 hrs by RT-qPCR analysis; type: functional, cell-based; details: dose 0.01-1 µM; summary of the method: as §2
[16] = Stability in Sprague-Dawley rat liver microsomes assessed as rate constant […] up to 60 mins in presence of NADPH by LC-MS/MS analysis; type: ADME, Microsome
3T3-L1 [17] = experiment: Activation of AMPK pathway in mouse 3T3-L1 cells assessed as increase in number of mitochondria copy at 2 uM after 24 hrs in presence of compound C by mito-tracker staining based Confocal microscopic method
Summary of the method: (§3)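 3T3-L1 cells grown in DMEM with 10% FBS at 37 °C and 5% CO2. After treatment, cells were stained for 30 min at 37 °C in the dark with 1 µM Mito-Tracker plus Hoechst 33342 (1:1000) and imaged by confocal microscopy (excitation 633 and 405 nm). Mitochondrial copy number was also taken as the mtDNA/nDNA ratio by PCR (cytochrome C versus 18S rRNA).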

3T3-L1 [18] = experiment: Activation of AMPK pathway in mouse 3T3-L1 cells assessed as increase in number of mitochondria copy at 2 uM after 24 hrs by mito-tracker staining based Confocal microscopic method; details: filed as activator; summary of the method: as §3

Structure (SMILES)	Activity (3T3-L1 [1])	Activity (3T3-L1 [2])	also measured
COc1ccc2[nH]c(-c3nc(NCCN(C)C)c4ccccc4n3)c(C=O)c2c1	Dose-dependent effect		
Cc1c(-c2nc(NCCCN(C)C)c3ccccc3n2)sc2ccccc12	Dose-dependent effect	Active	
CN(C)CCCNc1nc(-c2c(C=O)c3ccccc3n2C)nc2ccccc12	Dose-dependent effect		Activity (3T3-L1 [3]): 70.4%
CN(C)CCNc1nc(-c2oc3ccccc3c2C=O)nc2ccccc12	Dose-dependent effect		
CN(C)CCOc1nc(-c2[nH]c3ccccc3c2C=O)nc2ccccc12	Dose-dependent effect		
Cc1c(-c2nc(NCCCN3CCCC3)c3ccccc3n2)[nH]c2ccccc12	Dose-dependent effect	Active	
Cc1c(-c2nc(NCCCN3CCCC3)c3ccccc3n2)sc2ccccc12	Dose-dependent effect	Active	
O=Cc1c(-c2nc(NCCCN3CCCC3)c3ccccc3n2)oc2ccccc12	Dose-dependent effect		Activity (3T3-L1 [3]): 88.7%
Cc1c(-c2nc(OCCN(C)C)c3ccccc3n2)oc2ccccc12	Dose-dependent effect	Active	
Cc1c(-c2nc(OCCCN3CCCC3)c3ccccc3n2)oc2ccccc12	Dose-dependent effect	Active	
Cc1c(-c2nc(OCCCCN(C)C)c3ccccc3n2)oc2ccccc12	Dose-dependent effect	Active	
Cc1c(-c2nc(NCCCCN3CCCC3)c3ccccc3n2)sc2ccccc12	Dose-dependent effect	Active	
Cc1c(-c2nc(NCCCN(C)C)c3ccccc3n2)[nH]c2ccccc12	Dose-dependent effect	Active	
Cc1c(-c2nc(NCCCCN(C)C)c3ccccc3n2)[nH]c2ccccc12	Dose-dependent effect	Active	
Cc1c(-c2nc(OCCCN(C)C)c3ccccc3n2)oc2ccccc12	Dose-dependent effect	Active	
O=Cc1c(-c2nc(OCCN3CCCC3)c3ccccc3n2)[nH]c2ccccc12	Dose-dependent effect		
CCN(CC)CCCCNc1nc(-c2[nH]c3ccccc3c2C=O)nc2ccccc12	Dose-dependent effect		
COc1ccc2[nH]c(-c3nc(NCCN4CCCC4)c4ccccc4n3)c(C=O)c2c1	Dose-dependent effect		inhibition (3T3-L1 [4]): Dose-dependent effect; inhibition (3T3-L1 [5]): Dose-dependent effect; remaining at 1 h [6]: 66.6%; microsomal CLint [7]: 6.6 µL/min/mg; Activity (3T3-L1 [8]): Active; EC50 (3T3-L1 [1]): 310 nM; Activity (3T3-L1 [9]): Active; half-life [10]: 1.75 h; Activity (3T3-L1 [11]): Non-Toxic; Activity (3T3-L1 [12]): >=50%; inhibition (3T3-L1 [13]): Dose-dependent effect; solubility at 24 h [14]: 56.4 µg/mL (≈ 136 µM); inhibition (3T3-L1 [15]): Dose-dependent effect; k el at 1 h [16]: 0.00011 s⁻¹
Cc1c(-c2nc(NCCN(C)C)c3ccccc3n2)sc2ccccc12	Dose-dependent effect	Active	
CCN(CC)CCSc1nc(-c2[nH]c3ccccc3c2C=O)nc2ccccc12	Dose-dependent effect		

Structure (SMILES)	Activity (3T3-L1 [1])	Activity (3T3-L1 [2])	also measured
CN(C)CCCCNc1nc(-c2oc3ccccc3c2C=O)nc2ccccc12	Dose-dependent effect		
CN(C)CCCNc1nc(-c2c(C=O)c3ccccc3n2Cc2ccccc2)nc2ccccc12	Dose-dependent effect		Activity (3T3-L1 [3]): 57.1%
COc1ccc2[nH]c(-c3nc(NCCCN(C)C)c4ccccc4n3)c(C=O)c2c1	Dose-dependent effect		
CCN(CC)CCCCNc1nc(-c2[nH]c3ccc(OC)cc3c2C=O)nc2ccccc12	Dose-dependent effect		inhibition (3T3-L1 [4]): Dose-dependent effect; inhibition (3T3-L1 [5]): Dose-dependent effect; remaining at 1 h [6]: 84%; microsomal CLint [7]: 2.7 µL/min/mg; Activity (3T3-L1 [8]): Active; EC50 (3T3-L1 [1]): 920 nM; Activity (3T3-L1 [9]): Active; half-life [10]: 4.28 h; Activity (3T3-L1 [11]): Non-Toxic; Activity (3T3-L1 [12]): >=50%; inhibition (3T3-L1 [13]): Dose-dependent effect; solubility at 24 h [14]: 65.9 µg/mL (≈ 148 µM); inhibition (3T3-L1 [15]): Dose-dependent effect; k el at 1 h [16]: 4.5e-05 s⁻¹
Cc1c(-c2nc(NCCN3CCCC3)c3ccccc3n2)[nH]c2ccccc12	Dose-dependent effect	Active	
O=Cc1c(-c2nc(NCCCN3CCCC3)c3ccccc3n2)[nH]c2ccccc12	Dose-dependent effect		Activity (3T3-L1 [3]): 34.9%
Cc1c(-c2nc(NCCN3CCCC3)c3ccccc3n2)sc2ccccc12	Dose-dependent effect	Active	
O=Cc1c(-c2nc(OCCCN3CCCC3)c3ccccc3n2)[nH]c2ccccc12	Dose-dependent effect		
CN(C)CCCNc1nc(-c2oc3ccccc3c2C=O)nc2ccccc12	Dose-dependent effect		
CCN(CC)CCNc1nc(-c2[nH]c3ccccc3c2C)nc2ccccc12	Dose-dependent effect	Active	
Cc1c(-c2nc(NCCN(C)C)c3ccccc3n2)[nH]c2ccccc12	Dose-dependent effect	Active	
O=Cc1c(-c2nc(NCCN3CCCC3)c3ccccc3n2)oc2ccccc12	Dose-dependent effect		
CN(C)CCCCOc1nc(-c2[nH]c3ccccc3c2C=O)nc2ccccc12	Dose-dependent effect		
O=Cc1c(-c2nc(NCCCCN3CCCC3)c3ccccc3n2)[nH]c2ccccc12	Dose-dependent effect		inhibition (3T3-L1 [4]): Dose-dependent effect; inhibition (3T3-L1 [5]): Dose-dependent effect; remaining at 1 h [6]: 83.9%; microsomal CLint [7]: 2.8 µL/min/mg; Activity (3T3-L1 [8]): Active; EC50 (3T3-L1 [1]): 510 nM; Activity (3T3-L1 [9]): Active; half-life [10]: 4.13 h; Activity (3T3-L1 [11]): Non-Toxic; Activity (3T3-L1 [12]): >=50%; inhibition (3T3-L1 [13]): Dose-dependent effect; solubility at 24 h [14]: 15.1 µg/mL (≈ 36.5 µM); inhibition (3T3-L1 [15]): Dose-dependent effect; k el at 1 h [16]: 4.67e-05 s⁻¹
CN(C)CCSc1nc(-c2[nH]c3ccccc3c2C=O)nc2ccccc12	Dose-dependent effect		
COc1ccc2[nH]c(-c3nc(NCCCN4CCCC4)c4ccccc4n3)c(C=O)c2c1	Dose-dependent effect		
CN(C)CCCOc1nc(-c2[nH]c3ccccc3c2C=O)nc2ccccc12	Dose-dependent effect		
Cc1c(-c2nc(OCCN3CCCC3)c3ccccc3n2)oc2ccccc12	Dose-dependent effect	Active	
NC(=O)c1ncn([C@@H]2O[C@H](CO)[C@@H](O)[C@H]2O)c1N			Activity (3T3-L1 [17]): inactive; Activity (3T3-L1 [18]): Active
CCN(CC)CCCCNc1nc(-c2[nH]c3ccccc3c2C)nc2ccccc12	Dose-dependent effect	Active	
